Results reported in ChEMBL document CHEMBL4765355, “Synthesis of adenine dinucleosides SAM analogs as specific inhibitors of SARS-CoV nsp14 RNA cap guanine-N7-methyltransferase” (Eur J Med Chem, 2020).
Calls of active or inactive are those of the source. The calls are words filed in the database; no cut-off is given here.

How the values were obtained:
[1] = test system: Severe acute respiratory syndrome-related coronavirus; assay: Inhibition of 2'-O-MTase activity of SARS-CoV nsp10/16 complex at 200 uM
[2] = molecular target: RNA-N7 MTase (mRNA cap guanine-N(7) methyltransferase) (Homo sapiens, UniProt O43148); assay: Inhibition of N-terminal His6-tagged human RNA-N7 MTase expressed in Escherichia coli using GpppAC4 and [3H]SAM as substrate at 50 uM preincubated with enzyme followed by substrate addition and measured after 30 mins by filter binding assay; settings: probe GpppAC4 and [3H]SAM
Chain of RNA-N7 MTase (mRNA cap guanine-N(7) methyltransferase) (O43148 whole entry): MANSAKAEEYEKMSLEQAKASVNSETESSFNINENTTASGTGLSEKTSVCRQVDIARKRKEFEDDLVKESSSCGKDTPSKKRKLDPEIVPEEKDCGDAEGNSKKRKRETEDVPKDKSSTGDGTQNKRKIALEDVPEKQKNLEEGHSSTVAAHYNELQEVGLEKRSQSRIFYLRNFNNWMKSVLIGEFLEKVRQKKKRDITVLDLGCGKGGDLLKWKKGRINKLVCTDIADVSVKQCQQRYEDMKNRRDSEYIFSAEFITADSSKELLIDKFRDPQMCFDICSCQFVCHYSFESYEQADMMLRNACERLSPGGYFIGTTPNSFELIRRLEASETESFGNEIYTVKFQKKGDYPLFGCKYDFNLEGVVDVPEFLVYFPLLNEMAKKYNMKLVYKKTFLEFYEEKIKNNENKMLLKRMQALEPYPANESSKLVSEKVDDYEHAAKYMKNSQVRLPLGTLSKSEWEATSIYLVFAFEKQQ
Summary of the method: (§1)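 Filter binding assay in 40 mM Tris-HCl pH 8.0, 1 mM DTT, 1 mM MgCl2, 2 µM SAM, 0.1 µM 3H-SAM and 0.7 µM GpppAC4 RNA. Enzyme is nsp14 (50 nM), hRNMT (50 nM) or vaccinia D1–D12 (41 U). Compound is at 50 µM with 5% final DMSO. Reactions run 30 min at 30 °C, are stopped by ice-cold water dilution, and 3H on DEAE filters is counted. Percent inhibition is relative to a 5% DMSO control, mean of three experiments.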

[3] = test system: Severe acute respiratory syndrome-related coronavirus; assay: Binding affinity to SARS-CoV nsp14 assessed as increase in melting temperature at 1 mM at pH 7.5 by differential scanning fluorimetry
Summary of the method: (§2)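 Purified SARS-CoV nsp14 (5 µM) in 20 mM HEPES pH 7.5, 150 mM NaCl and 1X SYPRO orange, with 1 mM compound (DMSO stock; SAM and sinefungin from water). Protein is mixed with compound before dye is added. Fluorescence is read from 20 to 95 °C at 0.2 °C/min. Tm comes from curve fitting, and ΔTm is taken against a 5% DMSO control.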

West Nile virus = assay: Inhibition of 2'-O-methyltransferase in West-Nile virus at 200 uM
[4] = test system: Severe acute respiratory syndrome-related coronavirus; assay: Binding affinity to SARS-CoV nsp14 assessed as melting temperature at 1 mM at pH 7.5 by differential scanning fluorimetry; summary of the method: as §2
Zika virus = assay: Inhibition of 2'-O-methyltransferase in Zika virus at 200 uM
[5] = molecular target: mRNA cap guanine-N(7) methyltransferase (Homo sapiens, UniProt O43148); assay: Inhibition of N-terminal His6-tagged human RNA-N7 MTase expressed in Escherichia coli using GpppAC4 and [3H]SAM as substrate preincubated with enzyme followed by substrate addition and measured after 30 mins by filter binding assay
Chain of mRNA cap guanine-N(7) methyltransferase (O43148 whole entry): as above
Summary of the method: (§3)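 Dose-response filter binding assay with nsp14 or hRNMT (each 50 nM) pre-incubated with increasing compound concentrations (5% final DMSO). Then 0.7 µM GpppAC4, 2 µM SAM and 0.1 µM 3H-SAM are added in Tris pH 8.0/DTT/MgCl2, 30 min at 30 °C. IC50 is taken from a Hill slope fit, mean of three independent experiments.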

Orthopoxvirus vaccinia [6] = assay: Inhibition of N7-MTase activity of Vaccinia virus mRNA capping enzyme D1/D12 complex using GpppAC4 and [3H]SAM as substrate at 50 uM preincubated with enzyme followed by substrate addition and measured after 30 mins by filter binding assay; summary of the method: as §1
[7] = Inhibition of N7-MTase activity of N-terminal His6-tagged SARS-CoV nsp14 expressed in Escherichia coli using GpppAC4 and [3H]SAM as substrate preincubated with enzyme followed by substrate addition and measured after 30 mins by filter binding assay; parameters: species or system Severe acute respiratory syndrome-related coronavirus; summary of the method: as §3
[8] = Binding affinity to SARS-CoV nsp14 by TSA based analysis; parameters: species or system Severe acute respiratory syndrome-related coronavirus
Summary of the method: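 Thermal shift assay with nsp14 (5 µM) in HEPES pH 7.5/NaCl/SYPRO orange, using increasing compound concentrations and a 20–95 °C ramp. Apparent KD is obtained by nonlinear regression with a one-site specific binding Hill slope equation.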

Dengue virus = assay: Inhibition of 2'-O-methyltransferase in Dengue virus at 200 uM
Orthopoxvirus vaccinia [9] = assay: Inhibition of 2'-O-methyltransferase activity of Vaccinia virus VP39 at 200 uM
[10] = test system: Severe acute respiratory syndrome-related coronavirus; assay: Inhibition of N7-MTase activity of N-terminal His6-tagged SARS-CoV nsp14 expressed in Escherichia coli using GpppAC4 and [3H]SAM as substrate at 50 uM preincubated with enzyme followed by substrate addition and measured after 30 mins by filter binding assay; summary of the method: as §1

With `Nc1ncnc2c1ncn2[C@@H]1OC(CN(CCO[C@@H]2[C@H](O)C(CO)O[C@H]2n2cnc3c(N)ncnc32)S(=O)(=O)c2ccc(Cl)c([N+](=O)[O-])c2)[C@@H](O)[C@H]1O` (single isomer, unassigned) the inhibition [1] was “inactive”, the inhibition at 0.5 h, 50 µM [2] was 33.9% and the ΔTm [3] was 10.8 °C. The inhibition (West Nile virus) was “inactive”, the Tm [4] was greater than 40 °C and the inhibition (Zika virus) was “inactive”. It also gave an IC50 [5] of 247 µM, an inhibition (Orthopoxvirus vaccinia [6]) of 2.8% and an IC50 [7] of 0.6 µM. The Kd [8] was 1.3 µM, the inhibition (Dengue virus) was “inactive” and the inhibition (Orthopoxvirus vaccinia [9]) was “inactive”. It also gave an inhibition [10] of 97.2%.
